# From ChEMBL document CHEMBL2062398, “De novo peptide design with C3a receptor agonist and antagonist activities: theoretical predictions and experimental validation” (J Med Chem, 2012)
# The source made the active and inactive calls. The calls are words filed in the database; no cut-off is given here.
# Key:
# [1] = biological target: T1, C3a anaphylatoxin chemotactic receptor (Homo sapiens) (UniProt Q16581); experiment: Agonist activity at human C3a receptor expressed in RBL-2H3 cells assessed as beta-hexosaminidase activity in cell supernatant by degranulation assay relative to recombinant human C3a; type: functional, cell-based
# T1 sequence (whole entry): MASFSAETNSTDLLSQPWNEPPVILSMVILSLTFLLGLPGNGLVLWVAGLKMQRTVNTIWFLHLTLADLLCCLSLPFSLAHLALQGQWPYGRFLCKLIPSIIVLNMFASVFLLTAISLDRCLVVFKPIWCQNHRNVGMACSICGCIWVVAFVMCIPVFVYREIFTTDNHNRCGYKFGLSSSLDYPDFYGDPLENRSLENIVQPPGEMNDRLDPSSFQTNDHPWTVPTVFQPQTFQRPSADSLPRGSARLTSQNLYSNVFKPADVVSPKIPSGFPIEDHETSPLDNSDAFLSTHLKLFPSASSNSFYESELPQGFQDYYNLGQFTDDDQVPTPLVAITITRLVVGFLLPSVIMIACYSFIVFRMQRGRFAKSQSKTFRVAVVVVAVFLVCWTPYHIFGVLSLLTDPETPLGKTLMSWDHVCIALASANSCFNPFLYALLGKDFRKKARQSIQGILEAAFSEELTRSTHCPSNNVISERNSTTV
# Procedure, shortened: (§1)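 Transfected RBL-2H3 cells kept in DMEM, 10% FCS, 400 mg/liter G-418, 37°C, 5% CO2. Degranulation read as β-hexosaminidase activity in supernatant. Secretion expressed as percent of maximal response to 200 nM recombinant human C3a or 10 nM FLPLAR. EC50, calculated maximum and SEM from iterative curve fitting.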
# [2] = biological target: T1, C3a anaphylatoxin chemotactic receptor (Homo sapiens); experiment: Agonist activity at human C3a receptor expressed in RBL-2H3 cells assessed as beta-hexosaminidase activity in cell supernatant by degranulation assay relative to FLPLAR; type: functional, cell-based; procedure, shortened: as §1
# [3] = biological target: T1, C3a anaphylatoxin chemotactic receptor (Homo sapiens); experiment: Antagonist activity at human C3a receptor expressed in RBL-2H3 cells assessed as inhibition of FLPLAR-induced beta-hexosaminidase activity in cell supernatant measuring minimum receptor activity compound preincubated for 10 mins by degranulation assay; type: functional, cell-based; parameters: scale not given: the % may be the effect or the level left
# Procedure, shortened: (§2)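 RBL-2H3 cells expressing human C3aR (DMEM, 10% FCS, G-418, 37°C) were pretreated with peptide for 10 min before 200 nM recombinant human C3a or 10 nM FLPLAR was added. β-Hexosaminidase release in supernatant was measured as percent of the agonist-alone response. IC50, calculated minimum and SEM came from iterative curve fitting.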
# [4] = biological target: T1, C3a anaphylatoxin chemotactic receptor (Homo sapiens); experiment: Antagonist activity at human C3a receptor expressed in RBL-2H3 cells assessed as inhibition of human recombinant C3a -induced beta-hexosaminidase activity in cell supernatant measuring minimum receptor activity compound preincubated for 10 mins by degranulation assay; type: functional, cell-based; parameters: scale not given: the % may be the effect or the level left; procedure, shortened: as §2
# [5] = biological target: T2, C5a anaphylatoxin chemotactic receptor 1 (Homo sapiens) (UniProt P21730); experiment: Agonist activity at human C5a receptor expressed in RBL-2H3 cells assessed as beta-hexosaminidase activity in cell supernatant up to 1 uM by degranulation assay; type: functional, cell-based
# T2 sequence (whole entry): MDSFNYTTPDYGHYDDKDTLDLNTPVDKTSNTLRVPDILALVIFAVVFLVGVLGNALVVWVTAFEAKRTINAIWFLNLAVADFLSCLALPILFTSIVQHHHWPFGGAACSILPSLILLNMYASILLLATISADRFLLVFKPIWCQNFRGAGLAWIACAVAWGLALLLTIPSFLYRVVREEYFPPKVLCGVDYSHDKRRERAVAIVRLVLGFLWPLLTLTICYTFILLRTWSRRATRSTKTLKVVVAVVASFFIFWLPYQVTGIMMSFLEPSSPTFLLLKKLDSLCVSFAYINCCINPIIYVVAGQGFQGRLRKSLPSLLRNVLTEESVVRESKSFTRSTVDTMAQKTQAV
# Procedure, shortened: (§3)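 Human C5aR-transfected RBL-2H3 cells were tested with peptides up to 1 μM. In the agonist mode, β-hexosaminidase secretion was taken relative to 200 nM human C5a. In the antagonist mode, cells were pretreated with peptide for 10 min before C5a was added.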
# [6] = biological target: T2, C5a anaphylatoxin chemotactic receptor 1 (Homo sapiens); experiment: Antagonist activity at human C5a receptor expressed in RBL-2H3 cells assessed as beta-hexosaminidase activity in cell supernatant up to 1 uM compound preincubated for 10 mins by degranulation assay; type: functional, cell-based; procedure, shortened: as §3
# [7] = biological target: T3, C3a anaphylatoxin chemotactic receptor (Homo sapiens, UniProt Q16581); experiment: Agonist activity at human C3a receptor expressed in RBL-2H3 cells assessed as beta-hexosaminidase activity in cell supernatant by degranulation assay; type: functional, cell-based
# T3 sequence (Q16581 whole entry): T1 sequence (whole entry)
# Procedure, shortened: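 Degranulation read as β-hexosaminidase activity in supernatant. Secretion expressed as percent of maximal response to 200 nM recombinant human C3a or 10 nM FLPLAR. EC50, calculated maximum and SEM from iterative curve fitting.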
# [8] = biological target: T3, C3a anaphylatoxin chemotactic receptor; experiment: Antagonist activity at human C3a receptor expressed in RBL-2H3 cells assessed as beta-hexosaminidase activity in cell supernatant compound preincubated for 10 mins by degranulation assay; type: functional, cell-based
# [9] = biological target: T3, C3a anaphylatoxin chemotactic receptor; experiment: Agonist activity at C3a receptor in dbcAMP differentiated human U937 cells assessed as increase in intracellular calcium using […] staining by microplate reader; type: functional, cell-based, U-937
# Procedure, shortened: (§4)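 U937 cells grown in RPMI-1640 with 10% FCS at 37°C, 5% CO2, differentiated 48 h in 1 mM dibutyryl cAMP. Intracellular calcium rise read with Fluo-4 dye on a plate reader.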
# [10] = biological target: T1, C3a anaphylatoxin chemotactic receptor (Homo sapiens); experiment: Agonist activity at C3a receptor in dbcAMP differentiated human U937 cells assessed as increase in intracellular calcium using […] staining by microplate reader relative to FLPLAR; type: functional, cell-based; details: U-937; procedure, shortened: as §4
Substance,Emax [1],Emax [2],Activity [3],Activity [4],Activity [5],Activity [6],EC50 [7],IC50 [8],EC50 [9],Emax [10]
Ac-WWDRRWRASKLGLAR-OH,14%,14%,48%,24%,inactive,inactive,,,,
Ac-WWERRWRASKLGLAR-OH,22%,22%,61%,35%,inactive,inactive,,,,
Ac-WWGKKYRASKLGLAR-OH,,38%,,52%,inactive,inactive,,,,
Ac-WWRNRWRENRLGLAR-OH,62%,,62.5%,62.5%,inactive,inactive,,,,
Ac-WWSRRWRASKLGLAR-OH,13%,13%,40%,40%,inactive,inactive,148 nM,63.1 nM,,
Ac-WWTRRWRADKLGLAR-OH,79%,79%,68%,68%,inactive,inactive,66.1 nM,4.57 nM,490 nM,74%
Ac-WWTRRWRASKLGLAR-OH,35%,35%,47%,47%,inactive,inactive,195 nM,50.1 nM,,
Ac-WWTRRWRGDKLGLAR-OH,72%,72%,70%,70%,inactive,inactive,25.1 nM,9.12 nM,794 nM,81%
Ac-WWTRRWRTDKLGLAR-OH [listing 1 of 2 here],,,,,,,339 nM,5.01 nM,,
Ac-WWTRRWRTDKLGLAR-OH [listing 2 of 2 here],43%,43%,60%,60%,inactive,inactive,,,,
Ac-WWTRRWRTEKLGLAR-OH [listing 1 of 2 here],,,,,,,708 nM,7.76 nM,,
Ac-WWTRRWRTEKLGLAR-OH [listing 2 of 2 here],45%,45%,60%,60%,inactive,inactive,,,,
Ac-WWTRRYRASKLGLAR-OH [listing 1 of 2 here],,,,,,,1000 nM,23.4 nM,,
Ac-WWTRRYRASKLGLAR-OH [listing 2 of 2 here],29%,29%,42%,42%,inactive,inactive,,,,
H-WWTRRWRASKLGLAR-OH,,37%,63%,,inactive,inactive,,,,
